Compound activity deposited in PubChem by The Scripps Research Institute Molecular Screening Center.
Sampled rows, rich in hits. Any-hit rate of the full collection: about 1.4%.
ABHD4 inh: inhibitors of mouse ABHD4; Q8VD66; purified mABHD4, FP-Rh probe fluorescence polarization; inhibition, % at 8.92 µM; hit rate 0.54% among 370,000; AID 720543;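 active = inhibition exceeding the mean over every tested compound plus 3 SD, cut at about 30% in these data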;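 also: 0% = plate median of compound wells and 100% = S159A mutant with DMSO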
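Assay system: wild-type mouse ABHD4 protein; compound: single nominal dose of 8.92 µM, 0.89% DMSO final; schedule: 45 min + 60 min at 25 °C; measured by: FP readout, ex 525 nm / em 598 nm; evaluation: % inhibition of FP-Rh probe binding versus controls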
HTRA1 inhibitor: blocks human HTRA1 serine peptidase; hit rate 0.5% among 340,000; Q92743; recombinant HTRA1, FP-rhodamine activity-based probe, fluorescence polarization; inhibition, % at 5.96 µM; in the data active = inhibition above about 36%;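 also: 0% = enzyme with DMSO and 100% = wells lacking enzyme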
SIAE inh: inhibitors of human sialic acid acetylesterase SIAE; Q9HAT2; SIAE FP-Rh probe binding, fluorescence polarization; inhibition, % at 9.66 µM; hit rate 0.69% among 370,000;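 active = inhibition above a cutoff: mean of compounds within the control limits plus 3 SD of those, cut at about 17% in these data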;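 also: 0% = plate median of compound wells and 100% = probe without SIAE protein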
Target sequence (Q9HAT2 whole entry, looked up): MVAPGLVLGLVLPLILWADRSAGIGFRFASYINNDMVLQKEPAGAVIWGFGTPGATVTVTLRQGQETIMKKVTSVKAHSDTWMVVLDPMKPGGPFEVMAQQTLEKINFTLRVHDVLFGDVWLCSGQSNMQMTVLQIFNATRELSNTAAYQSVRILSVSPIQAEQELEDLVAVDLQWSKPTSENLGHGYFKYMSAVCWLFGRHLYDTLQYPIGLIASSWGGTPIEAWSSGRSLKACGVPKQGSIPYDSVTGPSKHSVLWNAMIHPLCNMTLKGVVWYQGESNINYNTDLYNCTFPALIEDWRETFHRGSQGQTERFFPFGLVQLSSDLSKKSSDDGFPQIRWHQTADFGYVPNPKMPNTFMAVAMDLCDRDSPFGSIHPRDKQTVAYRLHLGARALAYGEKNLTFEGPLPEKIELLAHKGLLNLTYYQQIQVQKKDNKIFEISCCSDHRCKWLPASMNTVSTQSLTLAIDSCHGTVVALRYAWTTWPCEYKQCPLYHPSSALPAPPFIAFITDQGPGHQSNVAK
RBBP9 inhibitor: blocks human serine hydrolase RBBP9; O75884; recombinant RBBP9, FP-Rh probe fluorescence polarization; inhibition, % at 7.94 µM; hit rate 0.2% among 220,000;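 active = inhibition above the campaign mean of all tested compounds plus 3 SD, cut at about 14% in these data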;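 also: plate controls were DMSO wells with RBBP9 for no effect and wells lacking RBBP9 protein for full effect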
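Material: RBBP9 protein. Amount: RBBP9 at 2.5 µM in dispensed solution, before mixing. Schedule: 30 min then 45 min, 25 °C. Medium: Tris buffer pH 8.0, NaCl, Pluronic. Measured by: fluorescence polarization. Measure: percent inhibition from mP, scaled between DMSO and no-protein wells. Replication: one well per compound.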
ABHD4 confirm: ABHD4 (mouse) inhibition, FP confirmation. hit rate 55% among 1,800. purified mABHD4, FP-Rh probe fluorescence polarization. shares compounds with ABHD4 inh. inhibition, % at 8.92 µM. AID 720658;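 active = mean inhibition across replicates above the hit cutoff set in the primary screen, cut at about 30% in these data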;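 also: 0% = wild-type ABHD4 with DMSO and 100% = catalytically dead S159A mutant with DMSO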
SIAE inh conf: human SIAE inhibition, confirmation; shares compounds with SIAE inh; SIAE FP-Rh activity-based probe, fluorescence polarization; inhibition, % at 9.66 µM; hit rate 13% among 2,300; AID 1117263;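 active = mean inhibition of the replicates above the hit cutoff set in the primary screen, cut at about 17% in these data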;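 also: 0% = SIAE with DMSO and probe and 100% = probe without SIAE; inhibitors lower polarization as more probe stays unbound to SIAE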
* = called active by the depositor; nt = not tested or not shown; + = active, no number.

SMILES	ABHD4 inh	HTRA1 inhibitor	SIAE inh	RBBP9 inhibitor	ABHD4 confirm	SIAE inh conf
O=C(N/N=C/c1c(O)n(Cc2ccccc2)c(=O)c2ccccc12)c1cccnc1	62*	23	26*	-5	73*	12
Nc1c(C(=O)NCC2CCCO2)sc2nc3c(c(-c4ccco4)c12)CC/C3=C\c1ccco1 (configuration not stated)	32*	40*	23*	3	29	16
O=C(CCc1nc(-c2ccccc2F)no1)NCCc1ccc(F)cc1	0	nt	7	nt	nt	nt
CCN(CC)S(=O)(=O)c1ccc(N2CCCCC2)c(NC(=O)C2CSC3(C)CCC(=O)N23)c1 (configuration not stated)	40*	-9	3	nt	36*	nt
O=[N+]([O-])c1cc([N+](=O)[O-])c2nonc2c1Nc1ccc(O)cc1	46*	33	21*	nt	10	2
O=C(O)C1C2C=CC(C2)C1C(=O)NCc1cccc(Cl)c1 (configuration not stated)	-1	1	-3	nt	nt	nt
CCCOc1ccc2c(c1)C(=NN=C(N)N)c1cc(OCCC)ccc1-2	38*	14	18*	nt	51*	16
Cn1c(-c2ccsc2)c(-c2cccs2)c2cc(-c3ccc4[nH]ccc4c3)ccc21	2	22	2	nt	nt	nt
O=C(NCc1ccc(Cl)cc1)C1CCCN1C(=O)Nc1ccc(F)cc1 (configuration not stated)	-8	2	-6	nt	nt	nt
C/C(=N\NC(=O)c1cc(O)ccc1O)c1cccc(NC(=O)c2cccc(Cl)c2)c1	54*	2	33*	nt	36*	20*
COc1ccc(-c2ncn(CCc3ccccc3OC)c2CC(C)C)cc1	8	nt	3	nt	nt	nt
Cc1nn(-c2ccccc2)c(C)c1/C=N/Nc1nc2ccccc2[nH]1	42*	19	24*	8	56*	37*
C[C@H]1CN([C@@H](C)CO)C(=O)CCCn2nncc2CO[C@@H]1CN(C)Cc1cccc(O)c1	8	4	0	nt	nt	nt
Brc1ccc(-c2csc(N3CCNCC3)n2)cc1	61*	nt	2	nt	75*	nt
CCN(C(=O)[C@@H](C1CC1)[C@@H](O)c1ccc(C(C)=O)cc1)c1ccccc1	4	nt	3	nt	nt	nt
COC(=O)N1Cc2ccnnc2CC1c1ccccc1-c1ccc(OC)cc1 (configuration not stated)	6	nt	0	nt	nt	nt
COc1ccc(/C=N/NC(=O)c2cc3c(OC)ccc(OC)c3[nH]2)cc1O	33*	17	24*	nt	47*	11
COc1cc(C=Nc2cccc(C)c2)c(O)c([N+](=O)[O-])c1	12	10	7	-5	nt	nt
Cc1c(O)ccc2c(CN3CCN(Cc4ccccc4)CC3)cc(=O)oc12	-3	0	4	nt	nt	nt
CCc1nc2ccc(C(=O)NCCC(C)C)cn2c1N(CCN(C)C)CC1CC1	1	nt	-2	nt	nt	nt
CCOC(=O)C1=C(C)NC2=C(C(=O)c3ccccc32)C1c1cccc2ccccc12 (configuration not stated)	21	-6	7	5	nt	nt
N=C1S/C(=C\c2ccco2)C(=O)N1c1ccc2c(c1)OCO2	34*	17	21*	-3	-1	0
Cc1cc2c(cc1S(=O)(=O)N1CCN(c3cccc(C)c3C)CC1)OCCN2C	129*	-9	87*	nt	78*	58*
COCCC(=O)N1CCOCC1c1cc(C(=O)Nc2ccccc2)no1 (configuration not stated)	1	nt	-1	nt	nt	nt
C=CCn1c(O)c(C2=c3ccccc3=NC2=O)sc1=Nc1ccc(O)cc1	35*	10	21*	nt	73*	12
SMILES	ABHD4 inh	HTRA1 inhibitor	SIAE inh	RBBP9 inhibitor	ABHD4 confirm	SIAE inh conf
CCOC(=O)CC[C@H]1CC[C@]2(CCCN(C(=O)c3ccc4ccccc4n3)C2)O1	5	nt	0	nt	nt	nt
C=CCNc1nc(Nc2ccc(OC)c(OC)c2)c2sc(-c3ccccc3)cc2n1	42*	nt	25*	nt	51*	33*
CCC(=O)Nc1ccc2c(c1)C(=O)N(C)[C@@H]1CC[C@@H](CC(=O)NCc3ccc(OC)cc3)O[C@H]1CO2	1	nt	3	nt	nt	nt
O=C(O)c1ccc(N/N=C/c2ccc(-c3ccc(Br)cc3)o2)cc1	42*	16	3	nt	84*	nt
Cn1ccc2c(N3CCCCCCC3)cc3c(c21)C1CCC3O1 (configuration not stated)	40*	nt	49*	nt	6	6
O=C(NCc1ccccc1)[C@@H]1CCCN1C(=O)[C@H]1CCCN1C(=O)c1ccc(F)c(F)c1	6	nt	9	nt	nt	nt
c1ccc(-c2ccc3ncccc3n2)cc1	6	nt	-1	nt	nt	nt
CCN1C(=O)[C@H]2[C@@H](c3ccc(-c4ccc(OC)cc4)cc3)N[C@@](CC(C)C)(C(=O)OC)[C@H]2C1=O	1	-10	3	nt	nt	nt
Cc1cc[n+](-c2[nH]c(=O)sc2/C=N/NC([S-])=Nc2ccccc2)cc1C	31*	22	19*	0	28	3
COCc1[nH]nc2c1C(c1ccccc1)NC2=O (configuration not stated)	3	nt	0	nt	nt	nt
CCN1C(=O)/C(=C2\SC(=S)N(NC(=O)c3ccccc3O)C2=O)c2ccccc21	31*	28	19*	5	73*	26*
CC1CCCC(C)N1C(=O)COC(=O)CCC(=O)c1cccs1 (configuration not stated)	60*	-2	5	nt	-7	nt
O=C1c2cccc3c(O)ccc(c23)C(=O)N1c1ccc(Cl)cc1	57*	34	37*	nt	31*	10
CC(C)(C)CC(C)(C)c1ccc(OCCOCC[N+](C)(C)Cc2ccccc2)cc1	36*	16	2	nt	44*	nt
C=CCN1C(=O)[C@@H](CC(=O)NCc2cccc3ccccc23)[C@]2(C(=O)OCC)CCCCC/C=C/12	-8	nt	-2	nt	nt	nt
CCc1ccc(C(O)c2ncc(-c3ccc(C)cc3)[nH]2)cc1 (configuration not stated)	7	nt	2	nt	nt	nt
O=C1N=c2ccccc2=C1c1sc(=S)n(NC(=O)c2ccccc2)c1O	33*	7	23*	-1	42*	31*
CCC(=O)Nc1ccc2ccccc2c1	0	-1	6	-7	nt	nt
COc1ccc(Cn2c(O)c(/C=N/NC(=O)c3cccnc3)c3ccccc3c2=O)cc1	31*	10	29*	4	45*	7
CCCC1=Nc2cc(C(=O)N3CCN(c4ccccn4)CC3)ccc2Sc2ccc(C)cc21	7	-69	-8	nt	nt	nt
Cc1ccc(Nc2c([N+](=O)[O-])ccc3nonc23)cc1C	2	7	-3	nt	nt	nt
CCOC(=O)c1c(-c2ccc(-c3ccccc3)cc2)csc1NC(=O)CNCCN(C)C	30*	30	11	nt	43*	nt
c1cc2c(cc1C1CCCCC1)c1c3n2CCCNC3CCC1 (configuration not stated)	36*	26	10	-2	57*	nt
Oc1ccc2c(c1)OCC1(O)Cc3cc(O)c(O)cc3C21 (configuration not stated)	110*	31	+	nt	129*	+
Cc1[nH]nc2c1C(c1ccc(F)cc1)N(Cc1ccccc1)C2=O (configuration not stated)	2	nt	-2	nt	nt	nt
O=S(=O)(Nc1ccc(O)c2ncccc12)c1ccccc1F	39*	nt	29*	nt	42*	10
CC1=Nc2nc(N3CCCCC3)c(C#N)c3c4c(nc(c23)N1)N(c1ccc(C(C)C)cc1)C(=O)C4	44*	2	6	-1	42*	nt
